MrgX1 allo act = human MrgX1 positive allosteric modulation, primary screen. B-score at 10 µM. AID 588675. 310,000 tested, 0.63% active. MrgX1-HEK293, Fluo-4 calcium flux, FDSS; active compounds read high;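 active means plate-corrected calcium response at least 3 library SD above typical, normal starting fluorescence, not activating the receptor alone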;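 further: compound read alongside a low EC10 to EC30 dose of BAM8-22 agonist; peak minus trough fluorescence over baseline measured at the second addition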
Target sequence (Q96LB2 whole entry, looked up): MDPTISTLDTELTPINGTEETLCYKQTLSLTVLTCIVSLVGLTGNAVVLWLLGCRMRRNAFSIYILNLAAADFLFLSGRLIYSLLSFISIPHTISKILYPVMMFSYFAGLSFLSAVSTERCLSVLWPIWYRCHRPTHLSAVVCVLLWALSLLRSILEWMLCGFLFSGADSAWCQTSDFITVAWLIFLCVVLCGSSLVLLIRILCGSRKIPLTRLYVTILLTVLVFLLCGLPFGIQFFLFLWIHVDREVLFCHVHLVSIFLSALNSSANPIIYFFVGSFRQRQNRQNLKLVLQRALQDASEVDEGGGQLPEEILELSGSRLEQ
MrgX1 ag = agonists of human MrgX1 receptor; Q96LB2; B-score at 10 µM; MrgX1-HEK293 cells, Fluo-4 calcium fluorescence, agonist mode; active compounds read high; 310,000 tested, 0.44% active;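 active means calcium response B-score plate-corrected fluorescence ratio at least 3 library SD, with starting fluorescence B-score inside 5 SD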
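Test system: Stable human MrgX1 HEK293 cell line | Schedule: Overnight plating before 1 h dye loading | Read-out basis: Baseline-normalised fluorescence change ratio, B-scored | Detection: Kinetic calcium dye fluorescence, Fluo-4 NW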
MrgX1 antag = antagonists of human MrgX1 receptor. MRGX1-HEK293 calcium flux, Fluo-4, BAM8-22 antagonism; active compounds read low. B-score at 10 µM. 310,000 tested, 1.3% active;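 active means calcium-response B-score plate-corrected more than 3 library SD below zero, starting fluorescence within 5 deviations, no agonist response on first addition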;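 further: peak minus trough fluorescence over baseline after final BAM8-22 challenge near maximal dose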
RGS4 act = RGS4 potentiation or activation. HEK293 M3R/inducible RGS4, carbachol calcium flux Fluo4; active compounds read low. B-score at 10 µM. 310,000 tested, 0.92% active. AID 463111;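 active means B-score of the integrated calcium signal more than 4 SD below the library mean, with starting fluorescence not abnormally high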;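 further: negative B-score means reduced calcium response which marks RGS4 activation or potentiation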
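Detection: kinetic calcium fluorescence imaging with Fluo4-AM dye, 2 µM / Material: HEK293 cells with stable M3R and inducible RGS4 / Schedule: recording 10 s baseline at 1 Hz, 100 s post-agonist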
RGS4 inh = human RGS4 inhibition. P49798. HEK293 M3R/RGS4 inducible, Fluo-4 calcium flux; active compounds read high; triggered by carbachol at its EC20. B-score at 10 µM. 310,000 tested, 0.45% active. AID 463165;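 active means B-score, a plate-corrected calcium signal, over three deviations above library mean, with baseline fluorescence within five deviations of library mean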;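 further: RGS4 expression induced by doxycycline in cells with stable M3 receptor; B-score is computed from the integrated fluorescence ratio over baseline after carbachol; higher B-score means a larger calcium signal and so more RGS4 inhibition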
Target sequence (P49798 whole entry, looked up): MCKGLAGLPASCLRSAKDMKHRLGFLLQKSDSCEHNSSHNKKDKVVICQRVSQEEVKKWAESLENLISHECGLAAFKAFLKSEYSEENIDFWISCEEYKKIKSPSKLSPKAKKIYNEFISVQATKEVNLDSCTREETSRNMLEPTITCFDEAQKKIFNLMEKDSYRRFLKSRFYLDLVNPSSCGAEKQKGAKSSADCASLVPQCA
Lipid droplet = modulators of hepatic lipid droplet formation; AML12 mouse hepatocytes, oleate lipid droplets, BODIPY imaging; inhibition, % at 6.5 µM; 240,000 tested, 0.4% active;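 active means lipid droplet intensity inhibited by at least 50%, with more than 500 cells counted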
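Assay system: AML12 hepatocytes (mouse); Probe or stimulus: oleic acid at 100 µM to induce lipid droplet formation; Dosing: compound at 6.5 µM only; Schedule: compound with oleate, overnight; Detection: fluorescence imaging, 20x objective, two fields per well; Measure: % inhibition of lipid droplet signal.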
RGS4 block valid = RGS4 inhibitor validation | shares compounds with RGS4 inh | HEK293 M3R/RGS4, carbachol calcium Fluo-4 fluorescence; carbachol added at its EC20; 0 = buffer wells, 100 = carbachol control | calcium response, % at 10 µM | 1,700 tested, 65% active;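 active means duplicate-averaged calcium response above the buffer-only control mean plus 5 SD of those controls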;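 further: integrated fluorescence ratio F max minus min over baseline F0; higher response in RGS4-induced cells means RGS4 inhibition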
RGS4 uninduced = counter-screen for RGS4 inhibitors: effect in non-induced cells; shares compounds with RGS4 inh; HEK293 M3R non-induced, carbachol calcium Fluo-4; submaximal (EC20) carbachol stimulus; buffer wells 0%, carbachol control wells 100%; activity (percent), % at 10 µM; 1,900 tested, 20% active; call rule not given here;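 further: RGS4 induction absent so cells express M3R without RGS4; higher means more calcium signal and flags a non-specific hit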
M3R basal Ca ctr = second RGS4 inhibitor counter-screen in uninduced cells lacking carbachol; shares compounds with RGS4 inh; HEK293 M3R/RGS4 non-induced, Fluo-4 calcium, no carbachol; normalised: buffer wells 0%, carbachol wells 100%; calcium response (agonist-mode artifact), % at 10 µM; 1,900 tested, 22% active; AID 493001;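 active means duplicate-averaged calcium rise in uninduced cells above buffer wells' mean plus 5 SD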
* hit, by the source's call; i = inactive; . = no result shown. A selection: hits, their analogues and other compounds. The true share with any hit is near 3.8%.

SMILES	MrgX1 allo act	MrgX1 ag	MrgX1 antag	RGS4 act	RGS4 inh	Lipid droplet	RGS4 block valid	RGS4 uninduced	M3R basal Ca ctr
CCOC(=O)COc1ccc(/C=C/[N+](=O)[O-])c(OCC(=O)OCC)c1	i	i	i	i	11.3*	.	24.5%*	33.5%*	i
Cc1c(C)c2ccc(OCC(=O)NCCCN3CCCC3=O)cc2oc1=O	i	i	i	i	i	-5.3	.	.	.
Cc1cc(N=Cc2cc(Cl)ccc2O)no1	i	i	i	i	5.69*	.	7.0%*	30.5%*	i
O=C(Nc1nc(-c2cccc3ccccc23)cs1)c1cnccn1	i	i	i	i	5.45*	3.5	28.5%*	34.5%*	i
CCn1nc(NS(=O)(=O)c2ccc(NC(C)=O)cc2)c2cc3cccc(C)c3nc21	i	i	i	i	i	2.2	.	.	.
COc1ccc(-c2cc(C(F)(F)F)n3nc(C(=O)NCc4ccco4)cc3n2)cc1	i	i	i	i	i	.	.	i	i
CSc1n[nH]c2nc3c(c(=O)n12)C1(CCCCC1)Cc1ccccc1-3	i	i	i	i	4.67*	4.4	12.5%*	i	i
O=C(c1ccc(F)cc1F)N1CCN(c2n[nH]c(=O)[nH]c2=O)CC1	i	i	i	i	i	-3.3	.	.	.
CC1(C)Cc2ccccc2C(/C(=N\Nc2cccc(Cl)c2)C(N)=O)=N1	i	i	i	i	6.58*	27.4	16.0%*	i	i
COC(=O)c1ccc(COc2ccccc2/C=C(\C#N)C(=O)Nc2c(C)cccc2C)cc1	i	i	i	i	5.62*	-104.5	8.0%*	i	i
CCn1nc(NS(=O)(=O)c2ccc(C)cc2)c2cc3ccccc3nc21	i	i	i	i	i	12.5	.	.	.
O=C(C1=C(O)C(=O)N(Cc2ccco2)C1c1cccc(O)c1)c1ccco1 (stereo not drawn)	i	i	i	i	4.67*	5.1	5.5%*	i	i
CC(Oc1ccccc1)C(=O)NC1CCCCCCC1 (stereo not drawn)	i	i	i	i	i	-18.1	.	.	.
CCOC(=O)CSC1=NC(=O)/C(=C/c2ccc(Br)cc2)S1	i	i	i	i	i	-28.1	.	36.5%*	i
CC(C)(C)n1nc2c(c1NC(=O)Cc1cccc3ccccc13)CS(=O)(=O)C2	i	i	i	i	i	-15.8	.	.	.
N#Cc1c(N)n(Cc2ccccc2)c(=O)c2cc([N+](=O)[O-])ccc12	i	i	i	i	i	-3.3	.	.	.
Cc1ccc(N2CCN(C(=O)c3cc(-c4ccc(F)cc4)[nH]c3C)CC2C)cc1 (stereo not drawn)	i	i	i	i	i	11.4	.	.	.
O=c1[nH]c(/C=C/c2ccccc2)c([N+](=O)[O-])c(=O)[nH]1	i	i	i	i	5.7*	3.2	22.5%*	i	i
COC(=O)c1ccc(Cn2nc(C)c([N+](=O)[O-])c2C)o1	i	i	i	i	i	0.2	.	.	.
CCn1nc(NS(=O)(=O)c2ccc([N+](=O)[O-])cc2)c2cc3ccccc3nc21	i	i	i	i	i	-4.0	.	i	i
COc1ccc(C(=O)/C(=C/O)N=Nc2ccc(F)cc2)cc1	i	i	i	i	6.76*	14.5	56.0%*	128.0%*	i
CCn1c(CCC(=O)O)nc2cc(S(=O)(=O)N(C)C)ccc21	i	i	i	i	i	-8.6	.	.	.
CC(=O)NC(CSC(CC(=O)c1ccco1)c1ccc(C)cc1)C(=O)O (stereo not drawn)	i	i	i	i	i	-17.0	.	.	.
O=C(c1cc2n(n1)C(C(F)(F)F)CC(c1ccco1)N2)N1CCc2ccccc2C1 (stereo not drawn)	i	i	i	i	5.16*	0.8	8.0%*	i	28.0%*
CCCCn1c(SCC(=O)NCc2ccco2)nc2ccc(N3CCOCC3)cc2c1=O	i	i	i	i	5.01*	10.1	i	i	i
SMILES	MrgX1 allo act	MrgX1 ag	MrgX1 antag	RGS4 act	RGS4 inh	Lipid droplet	RGS4 block valid	RGS4 uninduced	M3R basal Ca ctr
Cc1ccc(N(CC(O)CN2CCOCC2)S(=O)(=O)c2ccc([N+](=O)[O-])cc2)cc1 (stereo not drawn)	i	i	i	i	i	6.8	.	.	.
CCCCn1c(NC(C)CC)nc2c1c(=O)[nH]c(=O)n2C (stereo not drawn)	i	i	i	i	4.72*	.	9.5%*	i	i
Cc1ccc2c(c1)c1c(n2C)-c2[nH]ncc2CC1	i	i	i	i	5.5*	-0.5	17.5%*	i	i
Cc1ccc(CSc2nnc(-c3ccncc3)o2)c(C)c1	i	i	i	i	i	3.7	.	.	.
CCc1cccc(C)c1NC(=O)CN(C)Cc1ccccc1F	i	i	i	i	i	-24.0	.	.	.
CCOC(=O)Nc1ccc2c(CN3CCC(C(=O)OC)CC3)cc(=O)oc2c1	i	i	i	i	4.93*	3.5	24.5%*	i	i
CCOC(=O)C(NC(=O)CC)(Nc1nc2c(s1)CCCC2)C(F)(F)F (stereo not drawn)	i	i	i	i	i	-7.0	.	.	.
CCCCn1c(SCC(=O)Nc2ccc(OC)cc2)nc2ccc(N3CCOCC3)cc2c1=O	i	i	i	i	i	-10.3	.	.	.
O=C(CN1CCCC1)Nc1ccccc1Sc1ccc(Cl)cc1	i	i	i	i	i	-36.0	.	.	.
COc1cc(/C=C/C(=O)c2ccc(O)cc2)ccc1OCC#N	i	i	i	i	4.67*	6.5	10.5%*	i	i
Cc1[nH]n(-c2ccccc2)c(=O)c1C(C[N+](=O)[O-])c1ccc(F)cc1 (stereo not drawn)	i	i	i	i	i	-21.4	.	i	7.5%*
CCCCC1=CC2=C(c3ccco3)C(=O)C(C)(OC(=O)c3ccc(OC)cc3)C(=O)C2=CN1CCN1CCOCC1 (stereo not drawn)	i	i	i	i	i	-14.4	i	i	i
CSc1nc(N(CCO)CCO)c2sc3nc(-c4ccco4)c4c(c3c2n1)CCC4	.	.	.	i	i	-10.1	i	i	i

From PubChem BioAssay
